Measured values taken from ChEMBL document CHEMBL1129403, “Analogs of 3-hydroxy-1H-1-benzazepine-2,5-dione: structure-activity relationship at N-methyl-D-aspartate receptor glycine sites” (J Med Chem, 1996).
Several values for one entry are separate records, joined by “and”; a condition that tells them apart may be missing. Equal values may be shown once. Values belong to the compound of their own block, whether it stands above or below them.

Legend:
Glutamate NMDA receptor [1] = test: Inhibition of [3H]5,7-dichlorokynurenic acid(DCKA) binding to N-methyl-d-aspartate receptors(NMDA) of rat brain cortical membranes; type: cell membranes, Membrane
Procedure, shortened: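 [³H]DCKA (15-20 nM) incubated with well-washed rat cortical membranes and nine concentrations (up to 100 µM) in 50 mM HEPES-KOH, pH 7.5, for 30 min on ice. Reaction stopped by filtration and filter-bound radioactivity counted by liquid scintillation. IC50 taken from a sigmoidal fit.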

[2] = biological target: T1, Glutamate NMDA receptor (Rattus norvegicus) (UniProt P35439+Q00959+Q00960+Q00961+Q62645+Q8VHN2+Q9R1M7); test: Inhibition of NMDA(glycine) receptors was measured in oocytes expressing cloned rat brain receptor subunits (NR1a/2C). Number of cells examined are 2; type: functional, cell-based; conditions: Oocyte
Glutamate NMDA receptor [3] = test: Compound was tested for inhibition of [3H]MK-801 binding to N-methyl-d-aspartate receptors(NMDA) of rat brain cortical membranes.; type: cell membranes, Membrane
Procedure, shortened: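 [³H]MK801 displacement in rat brain cortical membranes, run by a previously described method. Compounds with IC50 < 300 µM were counted as potential NMDA antagonists.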

[4] = Ratio of binding affinities of NMDA / AMPA
Procedure, shortened: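 Steady-state selectivity index: Kb AMPA divided by Kb NMDA, with both Kb values taken from oocyte recordings.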

[5] = biological target: T2, Glutamate receptor ionotropic, AMPA (Rattus norvegicus) (UniProt P19491+P19492+P19493+P19490); test: Inhibition of AMPA(glutamate) preferring non-NMDA receptors was measured in cultured rat cortical neurons. Number of cells examined are 2
[6] = biological target: T1, Glutamate NMDA receptor (Rattus norvegicus); test: Inhibition of NMDA(glycine) receptors was measured in oocytes expressing cloned rat brain receptor subunits (NR1a/2C). Number of cells examined are 4; type: functional, cell-based; conditions: Oocyte
[7] = biological target: T2, Glutamate receptor ionotropic, AMPA (Rattus norvegicus); test: Inhibition of AMPA(glutamate) preferring non-NMDA receptors was measured in oocytes expressing rat brain poly(A)+ RNA. Number of cells examined are 3; type: functional, cell-based; conditions: Oocyte
Procedure, shortened: (§1)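 Oocytes injected with rat cerebral cortex poly(A)+ RNA, two-electrode voltage clamp. Currents elicited by 10 µM AMPA. Kb derived from partial concentration-inhibition curves by generalized Cheng-Prusoff, using AMPA EC50 5.89 µM and slope 1.96.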

[8] = biological target: T1, Glutamate NMDA receptor (Rattus norvegicus); test: Inhibition of NMDA(glycine) receptors was measured in oocytes expressing cloned rat brain receptor subunits (NR1a/2C). Number of cells examined are 3; type: functional, cell-based; conditions: Oocyte
[9] = biological target: T2, Glutamate receptor ionotropic, AMPA (Rattus norvegicus); test: Inhibition of AMPA(glutamate) preferring non-NMDA receptors was measured in oocytes expressing rat brain poly(A)+ RNA. Number of cells examined are 4; type: functional, cell-based; conditions: Oocyte; procedure, shortened: as §1
Mus musculus = test: In vivo potency in mouse maximum electroshock-inducedseizure after i.v. administration; type: functional; conditions: iv
[10] = biological target: T2, Glutamate receptor ionotropic, AMPA (Rattus norvegicus); test: Inhibition of AMPA(glutamate) preferring non-NMDA receptors was measured in cultured rat cortical neurons. Number of cells examined are 3
[11] = biological target: T2, Glutamate receptor ionotropic, AMPA (Rattus norvegicus); test: Inhibition of AMPA(glutamate) preferring non-NMDA receptors was measured in oocytes expressing rat brain poly(A)+ RNA. Number of cells examined are 5; type: functional, cell-based; conditions: Oocyte; procedure, shortened: as §1
[12] = biological target: T1, Glutamate NMDA receptor (Rattus norvegicus); test: Inhibition of NMDA(glycine) receptors was measured in oocytes expressing cloned rat brain receptor subunits (NR1a/2C). Number of cells examined are 7; type: functional, cell-based; conditions: Oocyte
[13] = biological target: T2, Glutamate receptor ionotropic, AMPA (Rattus norvegicus); test: Inhibition of AMPA(glutamate) preferring non-NMDA receptors was measured in cultured rat cortical neurons. Number of cells examined are 8
[14] = biological target: AMPA receptor (Rattus norvegicus); test: Inhibition of AMPA(glutamate) preferring non-NMDA receptors was measured in oocytes expressing rat brain poly(A)+ RNA. Number of cells examined are 6; conditions: Oocyte

- IC50 (Glutamate NMDA receptor [1]): > 100 µM
SMILES: CC(=O)Nc1ccc2[nH]c(=O)c(O)cc(=O)c2c1

- IC50 (Glutamate NMDA receptor [1]): > 100 µM
- Kb [2]: > 55 µM
SMILES: O=c1cc(O)c(=O)c2ccccc2[nH]1

- IC50 (Glutamate NMDA receptor [1]): 12 µM
SMILES: O=c1cc(O)c2cc([N+](=O)[O-])ccc2[nH]c1=O

- IC50 (Glutamate NMDA receptor [3]): > 300 µM
SMILES: Cc1ccc2[nH]c(=O)c(O)cc(=O)c2c1C

- IC50 (Glutamate NMDA receptor [3]): > 300 µM
SMILES: O=c1ccc(=O)c2ccccc2[nH]1

- IC50 (Glutamate NMDA receptor [3]): > 300 µM
SMILES: O=C(Nc1ccc2[nH]c(=O)c(=O)cc(O)c2c1)C(F)(F)F

- IC50 (Glutamate NMDA receptor [3]): > 300 µM
SMILES: Cc1cc(C)c2[nH]c(=O)c(O)cc(=O)c2c1

- IC50 (Glutamate NMDA receptor [3]): > 300 µM
SMILES: [N-]=[N+]=Nc1ccc2[nH]c(=O)c(=O)cc(O)c2c1

- IC50 (Glutamate NMDA receptor [1]): 2.2 µM
SMILES: Cc1cc2[nH]c(=O)c(O)cc(=O)c2c(C)c1[N+](=O)[O-]

- IC50 (Glutamate NMDA receptor [1]): 0.83 µM
- Ratio [4]: 32
- Kb [5]: 65 µM
- Kb [6]: 1.3 µM
- Kb [7]: 42 µM
SMILES: O=c1cc(O)c2ccccc2[nH]c1=O

- IC50 (Glutamate NMDA receptor [1]): 0.49 µM
- Ratio [4]: 25
- Kb [8]: 0.21 µM
- Kb [9]: 5.3 µM
SMILES: O=c1cc(O)c2ccc(F)cc2[nH]c1=O

- IC50 (Glutamate NMDA receptor [1]): 0.24 µM
- Ratio [4]: 44
- Kb [6]: 0.086 µM
- Kb [9]: 3.8 µM
SMILES: Cc1cc2[nH]c(=O)c(O)cc(=O)c2cc1C
- ED50 (Mus musculus): 6.3 mg/kg

- IC50 (Glutamate NMDA receptor [3]): > 300 µM
SMILES: O=c1cc(O)c2cc(Br)ccc2[nH]c1=O

- IC50 (Glutamate NMDA receptor [1]): 0.13 µM
- Ratio [4]: 40
- Kb [10]: 6.4 µM
- Kb [8]: 0.25 µM and 0.47 µM
- Kb [9]: 9.9 µM
SMILES: Cc1ccc2c(O)cc(=O)c(=O)[nH]c2c1

- IC50 (Glutamate NMDA receptor [1]): 5.1 µM
SMILES: CCc1ccc2c(O)cc(=O)c(=O)[nH]c2c1

- IC50 (Glutamate NMDA receptor [3]): > 300 µM
SMILES: Cc1c[nH]c(=O)c(O)cc1=O

- IC50 (Glutamate NMDA receptor [3]): > 300 µM
SMILES: Cc1ccc(C)c2c(O)cc(=O)c(=O)[nH]c12

- IC50 (Glutamate NMDA receptor [1]): 0.3 µM
SMILES: Cc1cc(C)c2c(O)cc(=O)c(=O)[nH]c2c1
- ED50 (Mus musculus): 3.9 mg/kg

- IC50 (Glutamate NMDA receptor [3]): > 300 µM
SMILES: O=Nc1c(O)c2ccccc2[nH]c(=O)c1=O

- IC50 (Glutamate NMDA receptor [1]): 0.013 µM
- Kb [11]: 2 µM
- Ratio [4]: 77
- Kb [12]: 0.026 µM
- Kb [13]: 10 µM
SMILES: O=c1cc(O)c2ccc(Cl)cc2[nH]c1=O
- ED50 (Mus musculus): 13 mg/kg

- IC50 (Glutamate NMDA receptor [3]): > 300 µM
SMILES: Cc1cccc2c(O)cc(=O)c(=O)[nH]c12

- IC50 (Glutamate NMDA receptor [1]): 13 µM
SMILES: Cc1cccc2[nH]c(=O)c(O)cc(=O)c12

- IC50 (Glutamate NMDA receptor [1]): 0.079 µM
- Ratio [4]: 100
- Kb [6]: 0.026 µM
- Kb [14]: 2.7 µM
SMILES: O=c1cc(O)c2ccc(Br)cc2[nH]c1=O
